Measurements taken from ChEMBL document CHEMBL4725444, “Brain Permeable Tafamidis Amide Analogs for Stabilizing TTR and Reducing APP Cleavage” (ACS Med Chem Lett, 2020).
The source made the active and inactive calls. No cut-off for these calls is given here.

Columns and labels:
N2a695 [1] = experiment: Increase in APP fragmentation in mouse N2a695 cells at 10 uM incubated for 6 hrs by Western blot analysis; type: functional, cell-based
Outline: (§1)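 N2a695 cells (4.0 × 10^5–4.5 × 10^5 cells/mL, 90–95% confluent) treated with 10 μM final compound for 6 h at 37 °C, 5% CO2. Lysates run on SDS-PAGE; membrane fixed with 0.25% glutaraldehyde in PBS, blocked in milk PBST, probed with RU369 (APP C-terminus antibody), HRP secondary, ECL detection; APP-CTF bands quantified versus DMSO control.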

N2a695 [2] = experiment: Inhibition of amyloid beta 40 production in mouse N2a695 cells at 10 uM incubated for 6 hrs by ELISA relative to control; type: cell-based
Outline: (§2)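 Human APP695-expressing N2a695 cells (4.0 × 10^5–4.5 × 10^5 cells/mL, 90–95% confluent) given 10 μM final compound for 6 h at 37 °C, 5% CO2. Media assayed by human Aβ40/Aβ42 sandwich ELISA (Aβ40 media diluted 5–10×, Aβ42 undiluted); levels compared with DMSO vehicle. At least two experiments in duplicate or triplicate.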

N2a695 [3] = experiment: Inhibition of amyloid beta 42 production in mouse N2a695 cells at 10 uM incubated for 6 hrs by ELISA relative to control; type: cell-based; outline: as §2
N2a695 [4] = experiment: Increase in APP-CTF fragmentation in mouse N2a695 cells at 10 uM incubated for 6 hrs by Western blot analysis; type: functional, cell-based; outline: as §1
[5] = target: Transthyretin (Homo sapiens) (UniProt P02766); experiment: Stabilization of recombinant dual FLAG-tagged wild type TTR (unknown origin) in plasma blood at < 30 uM incubated for 48 hrs by ion exchange chromatographic method; type: cell-free; conditions: dose microM <30, time 48.0 hrs
[6] = Inhibition of gamma secretase in mouse N2a695 cells using Sb4 substrate incubated for 3 hrs by ELISA; conditions: N2a695, 3 h
[7] = Brain concentration in 5XFAD mouse at 50 mg/kg, po measured after 15 days by LC-MS/MS analysis; type: ADME, organism-based; conditions: time 15 day, read-out: Ct
Outline: (§3)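 Dosed via drinking water for 15 days (50 mg/kg) in 3-month-old 5xFAD mice, n = 3. Blood and brain tissue collected on day 15; parent amide and its hydrolysis product tafamidis quantified in plasma and brain extracts by LC-MS/MS.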

N2a695 [8] = experiment: Effect on TTR-induced amyloid beta aggregation inhibition in mouse N2a695 cells measured for 4 hrs by fluorescence correlation spectroscopic analysis; type: functional, cell-based
[9] = Plasma concentration in 5XFAD mouse at 50 mg/kg, po measured after 15 days by LC-MS/MS analysis; type: ADME, organism-based; conditions: time 15 day; outline: as §3
N2a695 [10] = experiment: Inhibition of amyloid beta aggregation in mouse N2a695 cells measured for 4 hrs by fluorescence correlation spectroscopic analysis; type: cell-based
[11] = Metabolic stability in CD1 mouse liver microsomes assessed as parent compound remaining at 10 uM measured after 0.5 hrs by LC-MS/MS analysis relative to control; type: ADME, Microsome; conditions: read-out: Stabilty
Outline: (§4)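 Compound at 1 or 10 μM incubated with mouse or human liver microsomes at 25 °C for 30 and 60 min; remaining parent quantified by LC-MS/MS.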

[12] = Metabolic stability in human liver microsomes assessed as parent compound remaining at 1 uM measured after 1 hr by LC-MS/MS analysis relative to control; type: ADME, Microsome; conditions: read-out: Stabilty; outline: as §4
[13] = Metabolic stability in CD1 mouse liver microsomes assessed as parent compound remaining at 10 uM measured after 1 hr by LC-MS/MS analysis relative to control; type: ADME, Microsome; conditions: read-out: Stabilty; outline: as §4
[14] = Metabolic stability in mouse liver microsomes assessed as parent compound remaining after 0.5 hrs by LC-MS/MS analysis relative to control; type: ADME, Microsome; conditions: read-out: Stabilty; outline: as §4
[15] = Metabolic stability in CD1 mouse liver microsomes assessed as parent compound remaining at 1 uM measured after 1 hr by LC-MS/MS analysis relative to control; type: ADME, Microsome; conditions: read-out: Stabilty; outline: as §4
[16] = Metabolic stability in human liver microsomes assessed as parent compound remaining at 1 uM measured after 0.5 hrs by LC-MS/MS analysis relative to control; type: ADME, Microsome; conditions: read-out: Stabilty; outline: as §4
[17] = Cytotoxicity against mouse N2a695 cells assessed as reduction in cell viability at 10 uM incubated for 24 hrs by MTT assay; type: cell-based; conditions: n2a695, 24 h
Outline: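 N2a cells exposed to 10 μM compound for 24 h; viable cell number determined by MTT assay.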

| Activity [5] | Stability [5] | IC50 [6] | concentration at 360 h [7] | concentration at 360 h [9] | remaining at 0.5 h, 1 µM [11] | remaining at 1 h, 1 µM [12] | remaining at 1 h, 1 µM [13] | remaining at 0.5 h, 1 µM [14] | remaining at 1 h, 1 µM [15] | remaining at 0.5 h, 1 µM [16] | SMILES | Activity (N2a695 [1]) | inhibition (N2a695 [2]) | inhibition (N2a695 [3]) | Activity (N2a695 [4]) | Activity (N2a695 [8]) | inhibition (N2a695 [10]) | Activity [17] |
| --- | --- | --- | --- | --- | --- | --- | --- | --- | --- | --- | --- | --- | --- | --- | --- | --- | --- | --- |
| – | – | – | – | – | – | – | – | – | – | – | CN(C)CCNC(=O)c1ccc2nc(-c3ccc(C(F)(F)F)cc3)oc2c1 | Active | 30% | 30% | Active | – | – | – |
| Active | Stable | > 30 µM | 223 ng/g | 5800 nM | – | – | – | – | – | – | O=C(O)c1ccc2nc(-c3cc(Cl)cc(Cl)c3)oc2c1 [TAFAMIDIS] | inactive | – | – | inactive | inactive | inactive | – |
| Active | – | – | 137 ng/g | 80 nM | 26.7% | 70.3% | 1.2% | 15.1% | 2.3% | 75.4% | O=C(c1ccc2nc(-c3cc(Cl)cc(Cl)c3)oc2c1)N1CCNCC1 | Active | 30% | 30% | Active | inactive | inactive | Non-Toxic |
| – | – | – | – | – | – | – | – | – | – | – | O=C(c1ccc2nc(-c3ccc(C(F)(F)F)cc3)oc2c1)N1CCNCC1 | Active | 30% | 30% | Active | – | – | Toxic |
| – | – | – | – | – | – | – | – | – | – | – | O=C(NC1CCNCC1)c1ccc2nc(-c3cc(Cl)cc(Cl)c3)oc2c1 | Active | 30% | 30% | Active | – | – | Toxic |
